pIC50: −log10 of the molar value.
How the values were obtained:
[1] = target: T1, P2X purinoceptor 7 (Homo sapiens, UniProt Q99572); test: Antagonist activity at human cloned P2X7 receptor expressed in HEK293 cells assessed as inhibition of calcium flux by FLIPR assay; format: functional, cell-based
T1 sequence (Q99572 whole entry): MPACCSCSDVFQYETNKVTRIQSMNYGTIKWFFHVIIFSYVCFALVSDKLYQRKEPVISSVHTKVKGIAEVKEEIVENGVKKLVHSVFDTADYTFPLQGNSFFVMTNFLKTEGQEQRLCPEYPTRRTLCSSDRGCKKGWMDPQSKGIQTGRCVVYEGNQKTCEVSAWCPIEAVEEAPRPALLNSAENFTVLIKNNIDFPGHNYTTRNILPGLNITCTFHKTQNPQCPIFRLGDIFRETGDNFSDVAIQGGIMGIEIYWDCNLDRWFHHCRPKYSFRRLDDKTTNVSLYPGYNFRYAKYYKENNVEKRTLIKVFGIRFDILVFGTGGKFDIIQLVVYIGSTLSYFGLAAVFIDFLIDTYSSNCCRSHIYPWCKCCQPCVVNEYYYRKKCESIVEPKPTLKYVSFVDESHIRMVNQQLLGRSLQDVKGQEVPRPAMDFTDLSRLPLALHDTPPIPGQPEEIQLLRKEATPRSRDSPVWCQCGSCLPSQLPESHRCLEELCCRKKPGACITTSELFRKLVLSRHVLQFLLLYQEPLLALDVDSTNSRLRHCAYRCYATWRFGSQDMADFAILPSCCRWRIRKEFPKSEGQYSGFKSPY
Outline: (§1)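 Calcium influx read on a fluorometric imaging plate reader with Fluo-4 as the calcium-sensing dye. The P2X7 agonist was benzoylbenzoic ATP (BzATP). pIC50 values are the mean of two experiments unless otherwise indicated; some values are the mean of more than two experiments, with standard deviation shown.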

[2] = target: T2, P2X purinoceptor 7 (Rattus norvegicus, UniProt Q64663); test: Antagonist activity at rat cloned P2X7 receptor expressed in HEK293 cells assessed as inhibition of calcium flux by FLIPR assay; format: functional, cell-based; outline: as §1
T2 sequence (Q64663 whole entry): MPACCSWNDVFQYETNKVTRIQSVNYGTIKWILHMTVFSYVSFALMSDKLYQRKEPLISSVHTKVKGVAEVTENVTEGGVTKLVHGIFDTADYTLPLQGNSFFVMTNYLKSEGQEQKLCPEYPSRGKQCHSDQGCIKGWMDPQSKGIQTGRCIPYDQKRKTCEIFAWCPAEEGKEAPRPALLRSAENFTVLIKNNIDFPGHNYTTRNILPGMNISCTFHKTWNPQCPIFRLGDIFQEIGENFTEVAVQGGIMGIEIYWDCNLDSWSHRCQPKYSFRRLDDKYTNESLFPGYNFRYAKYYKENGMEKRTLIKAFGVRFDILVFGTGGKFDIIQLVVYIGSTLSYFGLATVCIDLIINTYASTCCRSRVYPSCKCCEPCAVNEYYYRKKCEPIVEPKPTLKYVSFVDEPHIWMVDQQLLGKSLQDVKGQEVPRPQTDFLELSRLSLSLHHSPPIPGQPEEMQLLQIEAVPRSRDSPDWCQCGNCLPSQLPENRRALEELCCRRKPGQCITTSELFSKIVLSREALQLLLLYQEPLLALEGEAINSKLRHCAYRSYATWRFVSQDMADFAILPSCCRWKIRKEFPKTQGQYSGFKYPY

[3] = Bioavailability in rat at 10 umol/kg, ip; format: ADME, organism-based; details: in vivo
[4] = tested on: Rattus norvegicus; test: Antinociceptive activity in ip dosed rat L5-L6 spinal nerve ligation model of neuropathic pain assessed as reduction in tactile allodynia; format: functional; design: Activity: scale not given: the % may be the effect or the level left
Outline: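 Intraperitoneal dosing in rats with L5-L6 spinal nerve ligation (Chung model). Tactile allodynia was measured by von Frey testing. ED50 in µmol/kg and maximum efficacy (%) are the mean of six animals.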

Structure (SMILES)	pIC50 [1]	pIC50 [2]	bioavailability [3]	Activity [4]	ED50 ([4]; Rattus norvegicus, Spinal nerve, ip)
COc1ccc(C(=O)NC(N=C(NC#N)Nc2ccccc2C)C(C)(C)C)cc1OC (configuration not stated)	5.30	6.20			
COc1ccc(CCCC(=O)NC(N/C(=N/C#N)Nc2cccnc2C)C(C)(C)C)cc1 (configuration not stated)	7.30	7.00			
COc1cc(OC)cc(C(=O)NC(NC(=NC#N)Nc2cccnc2OC)C(C)(Cl)Cl)c1 (configuration not stated)	7.30	7.70			
COc1ccc(CC(=O)NC(N=C(NC#N)Nc2ccc(F)cc2)C(C)(C)C)cc1OC (configuration not stated)	6.50	7.70			
COc1ccc(CCC(=O)NC(N/C(=N/C#N)Nc2ccccc2C)C(C)(C)C)cc1 (configuration not stated)	6.40	6.60			
COc1ncccc1NC(=NC#N)NC(NC(=O)c1ccc(Cl)cc1)C(C)(Cl)Cl (configuration not stated)	7.20	7.30			
COc1ccc(CC(=O)NC(N/C(=N/C#N)Nc2ccc(F)cc2F)C(C)(C)C)cc1OC (configuration not stated)	6.60	8.00			
Cc1ccccc1N/C(=N\C#N)NC(NC(=O)Cc1ccc(Cl)cc1)C(C)(C)C (configuration not stated)	7.20	7.70			
COc1ccc(CC(=O)NC(N=C(NC#N)NCc2ccccc2Cl)C(C)(C)C)cc1OC (configuration not stated)	6.20	6.70			
CC(Cl)(Cl)C(NC(=O)c1ccc(Cl)cc1)NC(=NC#N)Nc1cccnc1Cl (configuration not stated)	7.20	6.90			
CC(C)(C)C(NC(=O)Cc1ccc(Cl)cc1)N/C(=N/C#N)Nc1cccc2ncccc12 (configuration not stated)	8.00	8.20	66%	68%	55 µmol/kg
COc1ccc(CC(=O)NC(N=C(NC#N)Nc2cccc(C)c2)C(C)(C)C)cc1OC (configuration not stated)	6.00	7.40			
CC(C)(C)C(NC(=O)CCCc1cccnc1)N/C(=N/C#N)Nc1cccc2ncccc12 (configuration not stated)	7.00	7.40			

Continued, in another order:

pIC50 [1]	pIC50 [2]	Structure (SMILES)	bioavailability [3]	Activity [4]	ED50 ([4]; Rattus norvegicus, Spinal nerve, ip)
7.20	7.30	Cc1ncccc1NC(=NC#N)NC(NC(=O)CCCCc1ccccc1)C(C)(C)C (configuration not stated)			
7.20	8.10	COc1ccc(CC(=O)NC(NC(=NC#N)Nc2ccccc2Cl)C(C)(C)C)cc1OC (configuration not stated)			
7.50	7.90	COc1ccc(N/C(=N\C#N)NC(NC(=O)Cc2ccc(OC)c(OC)c2)C(C)(C)C)c(OC)n1 (configuration not stated)			
5.30	6.30	COc1ccc(CC(=O)NC(NC(=NC#N)Nc2ccccc2C)C(C)(C)C)cc1OC (stereo in doubt; (-)-13)			
7.40	8.20	CC(C)(C)C(NC(=O)Cc1ccc(C#N)cc1)N/C(=N/C#N)Nc1cccc2ncccc12 (configuration not stated)			
7.20	6.70	Cc1ccc(CC(=O)NC(NC(=NC#N)Nc2cccnc2C)C(C)(C)C)cc1F (configuration not stated)			
6.10	7.50	CCCCCC(=O)NC(N=C(NC#N)Nc1ccccc1C)C(C)(C)C (configuration not stated)			
6.60	6.80	COc1ccc(CC(=O)NC(N/C(=N/C#N)Nc2cccnc2C)C(C)(C)C)cc1OC (configuration not stated)			
5.70	7.70	COc1ccc(CC(=O)NC(N=C(NC#N)Nc2ccc(C)cc2)C(C)(C)C)cc1OC (configuration not stated)			
6.60	7.50	COc1ccc(CC(=O)NC(N/C(=N/C#N)Nc2cccc3cnccc23)C(C)(C)C)cc1OC (configuration not stated)			
7.20	8.50	COc1ccc(CC(=O)NC(N=C(NC#N)Nc2cc(C)ccc2C)C(C)(C)C)cc1OC (configuration not stated)			
6.90	7.90	COc1ccc(CC(=O)NC(NC(=NC#N)Nc2ccccc2C)C(C)(C)C)cc1OC (stereo in doubt; 13)	90%		
6.10	7.30	COc1ccc(CC(=O)NC(N=C(NC#N)Nc2ccc(F)c(F)c2)C(C)(C)C)cc1OC (configuration not stated)			
8.00	8.10	CSc1ccc(CC(=O)NC(N=C(NC#N)Nc2cccc3ncccc23)C(C)(C)C)cc1 (configuration not stated)			
7.10	7.60	Cc1ccccc1NC(=NC(NC(=O)CCCc1ccccc1)C(C)(C)C)NC#N (configuration not stated)			
5.60	6.10	COc1cc(OC)cc(C(=O)NC(N=C(NC#N)Nc2ccccc2C)C(C)(C)C)c1 (configuration not stated)			
